In brackets after ≈: the same amount, converted by molar mass. Activity calls are given as the source filed them. The calls are words filed in the database; no cut-off is given here.
What was measured:
Enterococcus faecalis [1] = experiment: Antibacterial activity against vancomycin-resistant Enterococcus faecalis CKU-17 expressing VanB after 48 hrs by broth microdilution method; assay type: functional; conditions: CKU-17, 48 h
Enterococcus faecalis [2] = experiment: Antibacterial activity against Enterococcus faecalis after 48 hrs by broth microdilution method; assay type: functional
Enterococcus faecium [3] = experiment: Antibacterial activity against vancomycin-resistant Enterococcus faecium F935 expressing VanA assessed as reduction of bacterial count by time kill assay; assay type: functional, organism-based
In short: (§1)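 Time-kill in LB broth with multiples of the broth microdilution MIC (1/2 to 8× MIC). Starting inoculum about 5 × 10^5 CFU/mL, incubated at 35 °C. Samples taken at 0, 2, 4, 6 and 24 h, dilution-plated on LB agar, and counted after 24 h. Detection limit 100 CFU/mL.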

Staphylococcus aureus [4] = experiment: Antibacterial activity against Staphylococcus aureus after 24 hrs by broth microdilution method; assay type: functional
In short: (§2)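 2-fold serial dilutions of test agent in Mueller-Hinton broth, DMSO under 5% final. Inoculum about 5 × 10^5 CFU/mL, confirmed by LB agar plating. Incubated 24 h at 35 °C in ambient air. MIC is the lowest concentration with no visible growth. Three repeats; oxacillin, vancomycin and chloramphenicol as positive controls.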

Staphylococcus aureus [5] = experiment: Ratio of MBC to MIC for Staphylococcus aureus; assay type: functional
Enterococcus faecalis [6] = experiment: Antibacterial activity against Enterococcus faecalis after 24 hrs by broth microdilution method; assay type: functional
In short: as §2, with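 “LB” for “Mueller-Hinton”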

Staphylococcus aureus [7] = experiment: Antibacterial activity against methicillin-resistant Staphylococcus aureus 8-8S assessed as reduction of bacterial count at 0.5 MIC within 2 hrs by time kill assay; assay type: functional; design: scale not given: the % may be the effect or the level left
In short: (§3)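 Time-kill in Mueller-Hinton broth with multiples of the broth microdilution MIC. Starting inoculum about 5 × 10^5 CFU/mL, incubated at 35 °C. Samples taken at 0, 2, 4, 6 and 24 h, dilution-plated on LB agar, and counted after 24 h. Detection limit 100 CFU/mL; bactericidal means 3 log or greater reduction.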

Escherichia coli = experiment: Antibacterial activity against Escherichia coli up to 100 ug/mL after 24 hrs by broth microdilution method; assay type: functional, organism-based
In short: (§4)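 Broth microdilution with 2-fold serial dilutions in LB broth, compounds from DMSO stocks (DMSO below 5% final), inoculum about 5 × 10^5 CFU/mL. Incubated 24 h at 35 °C in ambient air. MIC is the lowest concentration with no visible growth. Experiments repeated three times.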

HeLa = experiment: Cytotoxicity against human HeLa cells after 48 hrs by MTT assay; assay type: functional; conditions: read-out: CD50 (the source's name)
In short: (§5)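 Cells seeded at 5 × 10^3 per well, grown 24 h, then given 2-fold dilutions of sample for 48 h. Medium replaced with serum-free medium, MTT added (5 mg/mL stock) for 2 h at 37 °C, formazan dissolved in DMSO, OD read at 550 nm. CD50 is the concentration giving 50% reduction in net cell increase. Quadruplicate, repeated at least twice.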

Enterococcus faecium [8] = experiment: Ratio of MBC to MIC for vancomycin-resistant Enterococcus faecium F935 expressing VanA; assay type: functional
Enterococcus faecalis [9] = experiment: Ratio of MBC to MIC for Enterococcus faecalis; assay type: functional
Enterococcus faecalis [10] = experiment: Antibacterial activity against vancomycin-resistant Enterococcus faecalis CKU-17 expressing VanB assessed as reduction of bacterial count by time kill assay; assay type: functional, organism-based; in short: as §1
OVCAR-3 = experiment: Cytotoxicity against human OVCAR-3 cells after 48 hrs by MTT assay; assay type: functional; conditions: OVCAR-3, 48 h, read-out: CD50 (the source's name); in short: as §5
Staphylococcus aureus [11] = experiment: Antibacterial activity against methicillin-resistant Staphylococcus aureus 8-8S assessed as reduction of bacterial count at MIC within 2 hrs by time kill assay; assay type: functional, organism-based; in short: as §3
Enterococcus faecalis [12] = experiment: Antibacterial activity against vancomycin-resistant Enterococcus faecalis CKU-17 expressing VanB after 24 hrs by broth microdilution method; assay type: functional; conditions: CKU-17, 24 h
In short: as §2, with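 “LB” for “Mueller-Hinton”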

Pseudomonas aeruginosa = experiment: Antibacterial activity against Pseudomonas aeruginosa up to 100 ug/mL after 24 hrs by broth microdilution method; assay type: functional, organism-based; in short: as §4
HepG2 = experiment: Cytotoxicity against human HepG2 cells after 48 hrs by MTT assay; assay type: functional; conditions: HepG2, 48 h, read-out: CD50 (the source's name); in short: as §5
Staphylococcus aureus [13] = experiment: Antibacterial activity against Staphylococcus aureus after 48 hrs by broth microdilution method; assay type: functional
Staphylococcus aureus [14] = experiment: Antibacterial activity against methicillin-resistant Staphylococcus aureus 8-8S after 48 hrs by broth microdilution method; assay type: functional
Staphylococcus aureus [15] = experiment: Antibacterial activity against methicillin-resistant Staphylococcus aureus 8-8S after 24 hrs by broth microdilution method; assay type: functional; in short: as §2
Enterococcus faecium [16] = experiment: Antibacterial activity against vancomycin-resistant Enterococcus faecium F935 expressing VanA after 48 hrs by broth microdilution method; assay type: functional; conditions: F935, 48 h
Enterococcus faecium [17] = experiment: Antibacterial activity against vancomycin-resistant Enterococcus faecium F935 expressing VanA after 24 hrs by broth microdilution method; assay type: functional; conditions: F935, 24 h
In short: as §2, with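 “LB” for “Mueller-Hinton”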

In the case of `CC(=O)O[C@@H](CC=C(C)C)C1=CC(=O)c2c(O)ccc(O)c2C1=O` [ACETYLALKANNIN], the MBC (Enterococcus faecalis [1]) is reported as 6.25 µg/mL (≈ 18.9 µM), the MBC (Enterococcus faecalis [2]) is reported as 3.13 µg/mL (≈ 9.48 µM) and the Activity (Enterococcus faecium [3]) is reported as “Dose-dependent effect”. The MIC (Staphylococcus aureus [4]) was 1.56 µg/mL (≈ 4.72 µM), the Ratio (Staphylococcus aureus [5]) was “<=2” and the MIC (Enterococcus faecalis [6]) was 3.13 µg/mL (≈ 9.48 µM). For the same compound, the Activity (Staphylococcus aureus [7]) was “>=99.9%”, the Activity (Escherichia coli) was “inactive” and the CC50 (HeLa) was 1.5 µg/mL (≈ 4.54 µM). For the same compound, the Ratio (Enterococcus faecium [8]) was “<=2”, the Ratio (Enterococcus faecalis [9]) was “<=2” and the Activity (Enterococcus faecalis [10]) was “Dose-dependent effect”. The CC50 (OVCAR-3) was 1.5 µg/mL (≈ 4.54 µM), the Activity (Staphylococcus aureus [11]) was “Active” and the MIC (Enterococcus faecalis [12]) was 6.25 µg/mL (≈ 18.9 µM). The Activity (Pseudomonas aeruginosa) was “inactive”, the CC50 (HepG2) was 2 µg/mL (≈ 6.05 µM) and the MBC (Staphylococcus aureus [13]) was 1.56 µg/mL (≈ 4.72 µM). The MBC (Staphylococcus aureus [14]) was 1.56 µg/mL (≈ 4.72 µM), the MIC (Staphylococcus aureus [15]) was 1.56 µg/mL (≈ 4.72 µM) and the MBC (Enterococcus faecium [16]) was 6.25 µg/mL (≈ 18.9 µM). It also gave an MIC (Enterococcus faecium [17]) of 6.25 µg/mL (≈ 18.9 µM).
